Here are results for 39 compounds from ChEMBL document CHEMBL1129067, “Dioxabicyclooctanyl naphthalenenitriles as nonredox 5-lipoxygenase inhibitors: structure-activity relationship study directed toward the improvement of metabolic stability” (J Med Chem, 1996).

The species named for test [1] is Homo sapiens. As to the kind of experiment: Test inhibition of LTB4 production in human peripheral blood polymorphonuclear leukocytes (HPMN). It counts as functional. In a few lines:
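LTB4 generation measured in human peripheral blood polymorphonuclear leukocytes. IC50 values are the mean of at least two independent determinations, though some values come from a single titration.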

For test [2], the target named is T1, Polyunsaturated fatty acid 5-lipoxygenase (Homo sapiens, UniProt P09917).
T1 sequence (P09917 whole entry): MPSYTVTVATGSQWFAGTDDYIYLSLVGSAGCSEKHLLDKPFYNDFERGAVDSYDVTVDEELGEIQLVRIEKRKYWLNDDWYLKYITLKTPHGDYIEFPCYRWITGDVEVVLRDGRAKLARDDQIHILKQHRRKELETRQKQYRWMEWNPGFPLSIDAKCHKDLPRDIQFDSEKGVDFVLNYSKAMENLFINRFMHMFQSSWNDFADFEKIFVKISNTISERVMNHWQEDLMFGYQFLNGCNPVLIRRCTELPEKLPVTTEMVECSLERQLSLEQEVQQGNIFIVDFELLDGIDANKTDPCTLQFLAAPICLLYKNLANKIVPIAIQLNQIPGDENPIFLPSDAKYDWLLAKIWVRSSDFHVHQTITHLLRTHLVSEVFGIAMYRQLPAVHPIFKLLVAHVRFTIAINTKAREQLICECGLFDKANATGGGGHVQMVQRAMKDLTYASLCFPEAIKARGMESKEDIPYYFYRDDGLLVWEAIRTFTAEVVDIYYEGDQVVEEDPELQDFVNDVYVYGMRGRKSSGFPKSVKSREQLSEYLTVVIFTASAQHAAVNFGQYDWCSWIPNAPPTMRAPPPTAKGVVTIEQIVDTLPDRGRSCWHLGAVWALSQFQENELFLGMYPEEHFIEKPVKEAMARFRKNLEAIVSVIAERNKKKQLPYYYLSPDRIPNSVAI
As to the kind of experiment: Potency to inhibit oxidation of arachidonic acid by recombinant human 5-lipoxygenase.

The species entered for test [3] is Homo sapiens. Put plainly: Compound was tested for the inhibition of LTB4 production in human whole blood (HWB). It counts as functional. To be noted: Homo sapiens, Blood. In a few lines:
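LTB4 generation measured in human whole blood. IC50 values are the mean of at least two independent titrations, though some values come from a single titration. Where more than two IC50 values were determined, the 95% confidence limits were within 90% of the mean.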

SMILES strings stand for the structures. pIC50: −log10 of the molar value.

For `O=C(c1cc(-c2ccoc2)c2ccc(OCc3cccc(C4(O)CCOCC4)c3)cc2c1)c1nccs1`, the pIC50 was 8.70 in the test filed under Homo sapiens [1] (Homo sapiens), 7.30 in test [2] and 6.89 in the test listed under Homo sapiens [3].
For `O=C1OCc2c1cc1cc(OCc3cccc(C4(O)CC5C=CC(C4)O5)c3)ccc1c2-c1ccccc1` (stereo not drawn) the same measures were 7.57, 6.40 and less than 5.52.
As for `CC1(C)COC(c2cc(-c3ccoc3)c3ccc(OCc4cccc(C5(O)CCOCC5)c4)cc3c2)=N1`, the negative logarithm of the IC50 (pIC50) in the test listed under Homo sapiens [1] (Homo sapiens) is 7.77; in test [2], 6.72; in the test filed under Homo sapiens [3] it was 5.54.
`O=C1OCc2c1cc1cc(OCc3cccc(C4(O)CC5CCC(C4)O5)c3)ccc1c2-c1ccccc1` (stereo not drawn): the figures for the pIC50 (in the test filed under Homo sapiens [1] (Homo sapiens); in test [2]; in the test filed under Homo sapiens [3]) were 8.10, 6.49 and 6.00, respectively.
On the same counts, the results for `OC1(c2cccc(COc3ccc4c(-c5ccccc5)cc(-c5nn[nH]n5)cc4c3)c2)CCOCC1` are less than 6.15, less than 5.22 and less than 5.52.
Consider `OC1(c2cccc(COc3ccc4c(-c5ccoc5)cc(C5=NCCS5)cc4c3)c2)CCOCC1`, for which the figures for the pIC50 (in the test filed under Homo sapiens [1] (Homo sapiens); in test [2]; in the test filed under Homo sapiens [3]) were 8.70, 7.30 and 7.12, respectively.
As to `OC1(c2cccc(COc3ccc4c(-c5ccoc5)cc(-c5nc6ccccc6s5)cc4c3)c2)CCOCC1`, the figures for the pIC50 (in the test listed under Homo sapiens [1] (Homo sapiens); in test [2]) were less than 7.21 and less than 5.22, respectively.
On the same counts, the results for `OCc1cc(-c2ccccc2)c2ccc(OCc3cccc(C4(O)CCOCC4)c3)cc2c1` are 8.05 and 6.59.
For the compound `CCc1cc(-c2ccccc2)c2ccc(OCc3cccc(C4(O)CCOCC4)c3)cc2c1`, the pIC50 in the test filed under Homo sapiens [1] (Homo sapiens) was 8.00; in test [2] it was 6.12; in the test listed under Homo sapiens [3] it was less than 6.00.
In the case of `CC(=O)c1cc(-c2ccccc2)c2ccc(OCc3cccc(C4(O)CCOCC4)c3)cc2c1`, the pIC50 is 8.70 in the test filed under Homo sapiens [1] (Homo sapiens), 6.89 in test [2] and 7.05 in the test listed under Homo sapiens [3].
As for `O=C1OCc2c1cc1cc(OCc3cccc(C4(O)CCOCC4)c3)ccc1c2-c1ccoc1`, the figures for the negative-log IC50 (pIC50) (in the test listed under Homo sapiens [1] (Homo sapiens); in test [2]; in the test filed under Homo sapiens [3]) were 8.70, 7.59 and 7.00, respectively.
For `COC(=O)c1cc(Cc2ccccc2)c2ccc(OCc3cccc(C4(O)CCOCC4)c3)cc2c1`, the negative-log IC50 (pIC50) in the test listed under Homo sapiens [1] (Homo sapiens) is less than 7.15; in test [2], less than 5.22.
Consider `Cn1nnc(-c2cc(-c3ccccc3)c3ccc(OCc4cccc(C5(O)CCOCC5)c4)cc3c2)n1`, for which the values for the pIC50 (in the test listed under Homo sapiens [1] (Homo sapiens); in test [2]; in the test listed under Homo sapiens [3]) were 8.40, 6.92 and 6.51, respectively.
As to `O=C1OCc2c1cc1cc(OCc3cccc(C4(O)CC5COC(C4)O5)c3)ccc1c2-c1ccccc1` (stereo not drawn), the negative-log IC50 (pIC50) is 8.22 in the test listed under Homo sapiens [1] (Homo sapiens), 6.62 in test [2] and 6.27 in the test listed under Homo sapiens [3].
For `O=C1OC(O)c2c1cc1cc(OCc3cccc(C4(O)CCOCC4)c3)ccc1c2-c1ccccc1` (stereo not drawn) the same measures were less than 6.15, less than 5.22 and less than 5.52.
Turning to `O=C(O)c1cc(-c2ccccc2)c2ccc(OCc3cccc(C4(O)CCOCC4)c3)cc2c1`, the pIC50 in the test filed under Homo sapiens [1] (Homo sapiens) was 6.72.
`O=C1OCc2c1cc1cc(OCc3cccc(C4(O)CCOCC4)c3)ccc1c2-c1ccccc1`: the pIC50 in the test listed under Homo sapiens [1] (Homo sapiens) was 8.70; in the test listed under Homo sapiens [3], 6.85.
For `O=C1OCc2c1cc1cc(OCc3cccc(C4(O)CCOCC4)c3)ccc1c2-c1ccccc1F`, the pIC50 in the test filed under Homo sapiens [1] (Homo sapiens) is 7.74; in test [2] it was 6.44; in the test listed under Homo sapiens [3], 5.74.
As for `OC1(c2cccc(COc3ccc4c(-c5ccccc5)cc(Cn5ccnc5)cc4c3)c2)CCOCC1`, the negative logarithm of the IC50 (pIC50) in the test filed under Homo sapiens [1] (Homo sapiens) was 7.40; in test [2], 6.19.
With `CC(O)c1cc(-c2ccccc2)c2ccc(OCc3cccc(C4(O)CCOCC4)c3)cc2c1` (stereo not drawn), the pIC50 in the test listed under Homo sapiens [1] (Homo sapiens) is 7.55; in test [2] it was 6.28; in the test listed under Homo sapiens [3], 6.17.
For `COC(C)c1cc(-c2ccccc2)c2ccc(OCc3cccc(C4(O)CCOCC4)c3)cc2c1` (stereo not drawn) the same measures were 7.39, 5.92 and less than 6.00.
`COC1CC(O)(c2cccc(COc3ccc4c(-c5ccccc5)c5c(cc4c3)C(=O)OC5)c2)CCO1` (stereo not drawn): the negative logarithm of the IC50 (pIC50) in the test filed under Homo sapiens [1] (Homo sapiens) is 8.70; in test [2], 7.64; in the test filed under Homo sapiens [3], 6.92.
For `Cn1nnc(-c2cc(-c3ccoc3)c3ccc(OCc4cccc(C5(O)CCOCC5)c4)cc3c2)n1`, the pIC50 is 8.70 in the test filed under Homo sapiens [1] (Homo sapiens), 7.10 in test [2] and 7.10 in the test listed under Homo sapiens [3].
As for `O=C(c1ccccc1)c1cc(-c2ccoc2)c2ccc(OCc3cccc(C4(O)CCOCC4)c3)cc2c1`, the pIC50 in the test listed under Homo sapiens [1] (Homo sapiens) is 9.00; in test [2] it was 7.15; in the test filed under Homo sapiens [3] it was 6.70.
For `COc1ccc(-c2c3c(cc4cc(OCc5cccc(C6(O)CCOCC6)c5)ccc24)C(=O)OC3)cc1`, the pIC50 in the test listed under Homo sapiens [1] (Homo sapiens) is 7.05; in test [2] it was 5.22.
Take `CC1(C)OC(=O)c2cc3cc(OCc4cccc(C5(O)CCOCC5)c4)ccc3c(-c3ccccc3)c21`: the pIC50 was 7.10 in the test filed under Homo sapiens [1] (Homo sapiens), less than 5.22 in test [2] and less than 5.52 in the test listed under Homo sapiens [3].
Regarding `CC(C)(O)c1cc(-c2ccccc2)c2ccc(OCc3cccc(C4(O)CCOCC4)c3)cc2c1`, the pIC50 in the test listed under Homo sapiens [1] (Homo sapiens) is 7.23.
Turning to `OC1(c2cccc(COc3ccc4c(-c5ccoc5)cc(Cc5nccs5)cc4c3)c2)CCOCC1`, the figures for the pIC50 (in the test listed under Homo sapiens [1] (Homo sapiens); in test [2]; in the test listed under Homo sapiens [3]) were 9.00, 6.85 and 6.18, respectively.
In the case of `O=C1OCc2c1cc1cc(OCc3cccc(C4(O)CCOCC4)c3)ccc1c2-c1ccsc1`, the pIC50 was 8.70 in the test filed under Homo sapiens [1] (Homo sapiens), 7.57 in test [2] and 7.30 in the test filed under Homo sapiens [3].
With `O=C1OCc2c1cc1cc(OCc3cccc(C4(O)CCOCC4)c3)ccc1c2-c1ccccc1Cl`, the pIC50 in the test listed under Homo sapiens [1] (Homo sapiens) is 7.96; in test [2], 6.42; in the test filed under Homo sapiens [3], 5.96.
With `O=C(c1cccnc1)c1cc(-c2ccoc2)c2ccc(OCc3cccc(C4(O)CCOCC4)c3)cc2c1`, the pIC50 in the test filed under Homo sapiens [1] (Homo sapiens) is 8.15; in test [2] it was 6.92; in the test filed under Homo sapiens [3] it was 6.43.
As to `O=C1OCc2c1cc1cc(OCc3cccc(C4(O)CCOCC4)c3)ccc1c2-c1ccco1`, the pIC50 in the test filed under Homo sapiens [1] (Homo sapiens) is 8.30; in test [2], 6.55; in the test listed under Homo sapiens [3], 6.35.
Regarding `CCCCc1cc(C(=O)OC)cc2cc(OCc3cccc(C4(O)CCOCC4)c3)ccc12`, the values for the pIC50 (in the test filed under Homo sapiens [1] (Homo sapiens); in test [2]) were 7.82 and 5.66, respectively.
Regarding `COC(=O)c1cc(-c2ccccc2)c2ccc(OCc3cccc(C4(O)CCOCC4)c3)cc2c1`, the pIC50 is 8.52 in the test filed under Homo sapiens [1] (Homo sapiens), 7.15 in test [2] and 7.00 in the test listed under Homo sapiens [3].
For the compound `O=C1OCc2c1cc1cc(OCc3cccc(C4(O)CCOC(O)C4)c3)ccc1c2-c1ccccc1` (stereo not drawn), the negative-log IC50 (pIC50) in the test listed under Homo sapiens [1] (Homo sapiens) is 7.82; in test [2] it was 6.09; in the test listed under Homo sapiens [3] it was 5.80.
As to `COc1cccc(-c2c3c(cc4cc(OCc5cccc(C6(O)CCOCC6)c5)ccc24)C(=O)OC3)c1`, the pIC50 in the test filed under Homo sapiens [1] (Homo sapiens) is 8.40; in test [2], 7.10; in the test filed under Homo sapiens [3] it was 6.59.
For `N#Cc1cc(-c2ccoc2)c2ccc(OCc3cccc(C4(O)CCOCC4)c3)cc2c1`, the pIC50 is 8.70 in the test listed under Homo sapiens [1] (Homo sapiens), 7.52 in test [2] and 8.00 in the test filed under Homo sapiens [3].
As for `O=C1OCc2c1cc1cc(OCc3cccc(C4(O)CC5COC(C4)O5)c3)ccc1c2-c1ccoc1` (stereo in doubt; 3u), the pIC50 in the test listed under Homo sapiens [1] is 8.15; in test [2], 6.85.
For `CC(c1cc2ccccc2s1)N(O)C(N)=O` (stereo not drawn) [ZILEUTON], the negative logarithm of the IC50 (pIC50) in the test filed under Homo sapiens [3] is 5.70.

Usually pIC50 stands for the negative decadic logarithm of the IC50, by convention in mol/L.
